The test system of one data set is Trypanosoma cruzi. Briefly: Antitrypanosomal activity against Trypanosoma cruzi Tulahuen intracellular amastigote harboring beta-galactosidase infected in mouse NIH/3T3 cells after 96 hrs by CPRG reagent based assay. It counts as functional, organism-based. The note with it: NIH3T3, 96 h.
A short description of data set [1]: Selectivity index, ratio of TC50 for human HepG2 cells to EC50 for Plasmodium falciparum D6 trophozoites. Format: toxicity. To be noted: read-out: Selectivity Index. The procedure, abridged: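 P. falciparum D6 screened in duplicate or quadruplicate. Selectivity = HepG2 TC50 / P. falciparum EC50.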
For data set [2], the system named is Trypanosoma brucei brucei. The data set is described as follows: Antitrypanosomal activity against Trypanosoma brucei brucei 427 at 5 uM after 48 hrs by presto blue dye based fluorescence assay relative to control. Format: functional. Summed up: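 Single-concentration screen of bloodstream T. brucei cultures at 5 μM, 5 × 10^4 cells/mL; percent proliferation inhibition recorded.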

Data set [3] can be described thus: Selectivity index, ratio of TC50 for human HepG2 cells to EC50 for Leishmania major intracellular amastigotes harboring luciferase infected in mouse RAW264.7 cells. To be noted: read-out: Selectivity Index. Format: toxicity, cell-based. The procedure, abridged: (§1)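 L. major amastigotes screened in duplicate or quadruplicate. Selectivity derived as HepG2 TC50 / L. major EC50.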

Another data set concerns Leishmania major. Briefly: Antileishmanial activity against Leishmania major intracellular amastigotes harboring luciferase infected in mouse RAW264.7 cells after 96 hrs by luminescence assay. Format: functional, organism-based. To be noted: RAW264.7, 96 h. The procedure, abridged:
as §1

A short description of data set [4]: Cytotoxicity against human HepG2 cells. It counts as cell-based. To be noted: read-out: TC50 (the source's name).
Data set [5] can be described thus: Cytotoxicity against mouse NIH/3T3 cells. It counts as cell-based, NIH3T3. To be noted: read-out: TC50 (the source's name).
The test system of another data set is Plasmodium falciparum. The data set is described as follows: Antimalarial activity against Plasmodium falciparum D6 trophozoites after 72 hrs by SYBR Green I dye-based fluorescence assay. Format: functional, organism-based. The note with it: D6, 72 h. The procedure, abridged: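 P. falciparum D6 strain; compounds run in duplicate or quadruplicate; EC50 determined from dose-response.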

Data set [6] is described as follows: Selectivity index, ratio of TC50 for mouse NIH/3T3 cells to EC50 for Trypanosoma cruzi Tulahuen intracellular amastigote harboring beta-galactosidase. Format: toxicity, cell-based. The note with it: read-out: Selectivity Index. The procedure, abridged:
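NIH 3T3 cells, the host line for intracellular T. cruzi amastigote culture, tested for toxicity. Selectivity = NIH3T3 TC50 / T. cruzi EC50.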

In general, EC50 refers to the midpoint of the concentration-response curve. `CC(C)(C)OC(=O)N1CCN(CC#Cc2cc3ncnc(Nc4ccc(OCc5cccc(F)c5)c(Cl)c4)c3s2)CC1`: the concentration for a half-maximal effect (EC50) with Trypanosoma cruzi is 13 µM; with Leishmania major, 6.9 µM; with Plasmodium falciparum it was 1.5 µM. Besides, the values for the selectivity ratio in data set [1], in data set [3] and in data set [6] were more than 19, more than 3.5 and 3.6, respectively. In data set [2], this compound registered an Activity of 15%. Moreover, the CC50 is more than 24 µM in [4] and 47 µM in data set [5].
`Fc1cccc(COc2ccc(Nc3ncnc4sc(C#CCN5CCOCC5)cc34)cc2Cl)c1`: the selectivity ratio in data set [1] is more than 9.7; in data set [3] it was more than 4.5. In data set [2], this compound had an Activity of 48%. The concentration for a half-maximal effect (EC50) came out at 6.5 µM in the data set with Leishmania major and 3 µM in the data set on Plasmodium falciparum. In addition, in [4], the CC50 is more than 29 µM.
For the compound `CN(C)CC#Cc1cc2ncnc(Nc3ccc(OCc4cccc(F)c4)c(Cl)c3)c2s1`, the EC50 in the data set with Trypanosoma cruzi is 8.2 µM; in the data set with Leishmania major, 2.5 µM; in the data set with Plasmodium falciparum, more than 15 µM. Also, the Activity in data set [2] was 52%. Also, the selectivity ratio is more than 13 in data set [3] and more than 6 in data set [6]. Also, the CC50 in data set [4] was more than 32 µM; in data set [5], more than 50 µM.
For `Fc1cccc(COc2ccc(Nc3ncnc4cc(C#CCN5CCSCC5)sc34)cc2Cl)c1`, the EC50 in the data set on Trypanosoma cruzi was 5 µM; with Leishmania major it was 5.9 µM; in the data set with Plasmodium falciparum it was more than 15 µM. In data set [2], this compound displayed an Activity of 12%. Besides, the selectivity ratio in data set [3] was more than 4.8; in data set [6], more than 10. The CC50 is more than 28 µM in data set [4] and more than 50 µM in data set [5].
Consider `Fc1cccc(COc2ccc(Nc3ncnc4cc(C#Cc5ccc(C(F)(F)F)nc5)sc34)cc2Cl)c1`, for which the half-maximal effective concentration (EC50) is more than 50 µM with Trypanosoma cruzi, more than 3 µM in the data set on Leishmania major and more than 3.6 µM in the data set with Plasmodium falciparum. Also, the Activity in data set [2] amounted to 31%. In addition, the CC50 in data set [4] was more than 5 µM; in data set [5], more than 50 µM.
For `Fc1cccc(COc2ccc(Nc3ncnc4ccc(C#CCN5CCOCC5)cc34)cc2Cl)c1`, the EC50 with Trypanosoma cruzi is 0.8 µM; in the data set with Leishmania major, 5.5 µM; with Plasmodium falciparum, 5.9 µM. Further, the selectivity ratio in [1] was more than 5.1; in [3] it was more than 5.5; in data set [6] it was 41. Besides, the Activity in [2] is reported as 27%. Besides, the CC50 in data set [4] was more than 30 µM; in data set [5], 33 µM.
For `CCOC(=O)CN(C)CC#Cc1cc2ncnc(Nc3ccc(OCc4cccc(F)c4)c(Cl)c3)c2s1`, the 50% effective concentration (EC50) with Trypanosoma cruzi was determined as 9.6 µM; in the data set on Leishmania major, 4.6 µM; in the data set on Plasmodium falciparum, 3.8 µM. Moreover, the figures for the selectivity ratio in data set [1], in data set [3] and in data set [6] were 7.1, 5.9 and 5.4, respectively. In data set [2], the Activity was found to be 27%. For the same compound, the figures for the CC50 in [4] and in data set [5] were 27 µM and 52 µM, respectively.
In the case of `CC(C)(C)CC#Cc1cc2c(Nc3ccc(OCc4cccc(F)c4)c(Cl)c3)ncnc2s1`, the figures for the EC50 in the data set on Trypanosoma cruzi, in the data set with Leishmania major and with Plasmodium falciparum were 30 µM, more than 15 µM and 5.7 µM, respectively. Besides, the selectivity ratio is more than 5.6 in [1] and more than 1.7 in [6]. In addition, the Activity in data set [2] is 1%. Besides, the results for the CC50 in data set [4] and in data set [5] were more than 32 µM and more than 50 µM, respectively.
In the case of `Fc1cccc(COc2ccc(Nc3ncnc4cc(C#CCN5CCOCC5)sc34)cc2Cl)c1`, the EC50 in the data set on Trypanosoma cruzi is 3.4 µM; in the data set on Leishmania major, 7.6 µM; in the data set with Plasmodium falciparum, 3 µM. Besides, the figures for the selectivity ratio in data set [1], in [3] and in data set [6] were more than 9.7, more than 3.8 and 1.4, respectively. In data set [2], this compound had an Activity of 16%. For the same compound, the CC50 in data set [4] was more than 29 µM; in data set [5] it was 4.7 µM.
`Fc1cccc(COc2ccc(Nc3ncnc4ccc(-c5cccc(N6CCOCC6)c5)cc34)cc2Cl)c1`: the CC50 in data set [4] is more than 35 µM.
As to `CN(CC#Cc1cc2c(Nc3ccc(OCc4cccc(F)c4)c(Cl)c3)ncnc2s1)Cc1ccccc1`, the figures for the EC50 in the data set with Trypanosoma cruzi, in the data set on Leishmania major and in the data set on Plasmodium falciparum were 1.9 µM, 11 µM and 4.8 µM, respectively. Moreover, the selectivity ratio in data set [1] turned out to be 4.6; in data set [3] it was 2; in data set [6], 1.3. For the same compound, the Activity in data set [2] came out at 0%. Besides, the CC50 in data set [4] came to 21.6 µM; in data set [5] it was 2.5 µM.
For `Fc1cccc(COc2ccc(Nc3ncnc4ccc(C#CCN5CCSCC5)cc34)cc2Cl)c1`, the EC50 with Trypanosoma cruzi was 2.5 µM; in the data set on Leishmania major, 5.4 µM; in the data set with Plasmodium falciparum, 1.1 µM. Besides, the figures for the selectivity ratio in data set [1], in data set [3] and in [6] were more than 26, more than 5.4 and more than 20, respectively. This compound also gave an Activity in data set [2] of 19%. In addition, the CC50 was more than 29 µM in [4] and more than 50 µM in data set [5].
For `CCOC(=O)CN(C)CC#Cc1ccc2ncnc(Nc3ccc(OCc4cccc(F)c4)c(Cl)c3)c2c1`, the EC50 with Trypanosoma cruzi was 8 µM; with Leishmania major it was more than 15 µM; in the data set on Plasmodium falciparum, more than 15 µM. This compound also yielded an Activity in data set [2] of 23%. Besides, the CC50 in data set [4] is more than 28 µM; in [5] it was more than 50 µM. The selectivity ratio in [6] is more than 6.3.
Turning to `CN(CC#Cc1cc2ncnc(Nc3ccc(OCc4cccc(F)c4)c(Cl)c3)c2s1)Cc1ccccc1`, the EC50 with Trypanosoma cruzi is more than 50 µM; with Leishmania major it was more than 15 µM; in the data set on Plasmodium falciparum, more than 15 µM. The compound also returned an Activity in data set [2] of 18%. Moreover, the values for the CC50 in [4] and in data set [5] were more than 27 µM and more than 50 µM, respectively.
On to `CCCN(CC#Cc1cc2ncnc(Nc3ccc(OCc4cccc(F)c4)c(Cl)c3)c2s1)CCC`, for which the EC50 with Trypanosoma cruzi was more than 50 µM; in the data set with Leishmania major, 6 µM; in the data set on Plasmodium falciparum it was more than 15 µM. In data set [2], this compound came in with an Activity of 1%. Besides, in [3], the selectivity ratio turned out to be 4.5. Besides, the CC50 in [4] was 26.5 µM; in [5], more than 50 µM.
With `CCN(CC)CCCC(C)Nc1ccnc2cc(Cl)ccc12` (stereo not drawn) [CHLOROQUINE], the EC50 with Plasmodium falciparum is 0.0089 µM.
Consider `CC(C)(C)CC#Cc1cc2ncnc(Nc3ccc(OCc4cccc(F)c4)c(Cl)c3)c2s1`, for which the EC50 with Trypanosoma cruzi is more than 50 µM; in the data set with Leishmania major, more than 15 µM; in the data set with Plasmodium falciparum it was more than 15 µM. In data set [2], this compound came in with an Activity of 31%. Moreover, the CC50 is 29.3 µM in [4] and more than 50 µM in data set [5].
The compound `C[C@@H]1[C@H](O)[C@@H](C)/C=C/C=C/C=C/C=C/C=C/C=C/C=C/[C@H](O[C@@H]2O[C@H](C)[C@@H](O)[C@H](N)[C@@H]2O)C[C@@H]2O[C@](O)(C[C@@H](O)C[C@@H](O)[C@H](O)CC[C@@H](O)C[C@@H](O)CC(=O)O[C@H]1C)C[C@H](O)[C@H]2C(=O)O` [AMPHOTERICIN B] displayed a 50% effective concentration (EC50) in the data set on Leishmania major of 0.035 µM.
In the case of `Fc1cccc(COc2ccc(Nc3ncnc4ccc(C#CC5CCCC5)cc34)cc2Cl)c1`, the figures for the EC50 in the data set on Trypanosoma cruzi, in the data set with Leishmania major and with Plasmodium falciparum were 2 µM, more than 2 µM and more than 15 µM, respectively. For the same compound, the Activity in data set [2] is given as 2%. The CC50 in data set [4] was more than 3 µM; in [5], more than 50 µM. Also, the selectivity ratio in data set [6] was more than 25.
Take `Fc1cccc(COc2ccc(Nc3ncnc4cc(C#CCN5CCNCC5)sc34)cc2Cl)c1`: the concentration giving a half-maximal response (EC50) is more than 50 µM in the data set with Trypanosoma cruzi, 4 µM in the data set with Leishmania major and 1.9 µM with Plasmodium falciparum. Further, the selectivity ratio in data set [1] is more than 15; in [3] it was more than 7.3. Moreover, the Activity in [2] is recorded as 16%. Also, the figures for the CC50 in data set [4] and in data set [5] were more than 29 µM and more than 50 µM, respectively.
On to `Fc1cccc(COc2ccc(Nc3ncnc4cc(C#Cc5ncccc5F)sc34)cc2Cl)c1`, for which the EC50 with Trypanosoma cruzi was 19 µM; in the data set with Leishmania major, more than 15 µM; in the data set on Plasmodium falciparum it was 1.1 µM. Moreover, the figures for the selectivity ratio in data set [1] and in data set [6] were 27 and 2.5, respectively. In data set [2], the Activity was found to be 19%. In addition, the CC50 turned out to be 30 µM in data set [4] and 47 µM in [5].
For the compound `CCOC(=O)CN(C)CC#Cc1cc2c(Nc3ccc(OCc4cccc(F)c4)c(Cl)c3)ncnc2s1`, the EC50 in the data set on Trypanosoma cruzi was more than 50 µM; with Leishmania major, 9 µM; with Plasmodium falciparum, more than 15 µM. Also, the Activity in data set [2] worked out at 53%. Moreover, the selectivity ratio in data set [3] was more than 3.1. The CC50 in data set [4] is more than 28 µM; in data set [5], more than 50 µM.
Turning to `CC(C)CC#Cc1cc2ncnc(Nc3ccc(OCc4cccc(F)c4)c(Cl)c3)c2s1`, the EC50 was more than 50 µM in the data set on Trypanosoma cruzi, more than 15 µM in the data set on Leishmania major and more than 15 µM with Plasmodium falciparum. The Activity in data set [2] is on record as 11%. In addition, the CC50 was more than 32 µM in data set [4] and more than 50 µM in data set [5].
As for `Fc1cccc(COc2ccc(Nc3ncnc4cc(C#Cc5cn6ccnc6cn5)sc34)cc2Cl)c1`, the EC50 in the data set on Trypanosoma cruzi is more than 50 µM; in the data set on Leishmania major, more than 15 µM; in the data set on Plasmodium falciparum, 5.7 µM. Also, in data set [1], the selectivity ratio is more than 4.9. Also, in data set [2], the Activity turned out to be 33%. Moreover, the values for the CC50 in data set [4] and in data set [5] were more than 28 µM and more than 50 µM, respectively.
In the data set on Trypanosoma cruzi, `O=C(Cn1ccnc1[N+](=O)[O-])NCc1ccccc1` [BENZNIDAZOLE] had an EC50 of 0.79 µM.
